“Also recorded” adds a separate entry of the source.

These results are taken from paper PMC7453568 (ACS Central Science, 2020).

Experiment [1] deals with T1, KRAS^G12C (Homo sapiens, UniProt P01116, G12C). The experiment in a line: KRAS^G12C degradation, total KRAS levels by immunoblotting. The experiment is classed as cell-based.
The target in experiment [2] is T1, KRAS^G12C. The experiment in a line: KRAS^G12C engagement, band shift of PROTAC-conjugated KRAS on immunoblot. The experiment is classed as cell-based. The following applies: 2.5 μM. Summed up:
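KRAS was immunoblotted from independent wells harvested the same day. Engagement was the intensity of the higher-molecular-weight, PROTAC-modified band relative to unbound KRAS in DMSO samples. Mean ± SD, two biological replicates.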

Another experiment addresses KRAS^G13D (Homo sapiens, UniProt P01116, G13D). Nature of the experiment: KRAS engagement/degradation in HCT 116 cells. The experiment is classed as cell-based. The following applies: HCT 116 cells (heterozygous KRAS^G13D), up to 10 μM.
The test system of another experiment is pErk. The experiment in a line: Erk signaling. The following applies: for pErk: MIA PaCa-2 and NCI-H23 cells, 6 and 24 h. The format is cell-based, human. Summed up:
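Human KRAS^G12C cancer cells were treated for 24 h over a degrader dose range (NCI-H2030, heterozygous NCI-H23). Separately, MIA PaCa-2 and NCI-H23 received degrader or parent covalent inhibitor for 6 and 24 h, and time courses used 2.5 μM degrader. pErk and total Erk were immunoblotted and quantified against DMSO-treated cells. Lysates came from independent wells harvested the same day. Time-course data: mean ± SD, two biological replicates.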

For a further experiment, the system named is NCI-H2030 cells. The experiment in a line: Cell viability assay. The format is cell-based, human. The following applies: homozygous NCI-H2030 cells, MTS, 72 h.
For the next experiment, the system named is NCI-H23 cells. Nature of the experiment: Cell viability assay. The format is cell-based, human. The following applies: heterozygous NCI-H23 cells, MTS, 72 h.
The mark [3] stands for this setting: MIA PaCa-2, NCI-H23 and SW1573 cells, 2.5 μM, 6-72 h time course.
Setting [4] is: NCI-H2030 cells, 2.5 μM, 24 h time course.

A word on the Dmax: it is the greatest extent of degradation seen. Lower therefore signals shallow degradation. Regarding `C=C(F)C(=O)N1CCN(c2nc(OC[C@@H]3CCCN3CCCOCCC(=O)N[C@H](C(=O)N3C[C@H](O)C[C@H]3C(=O)NCc3ccc(-c4scnc4C)cc3)C(C)(C)C)nc3c2CCN(c2cccc4cccc(Cl)c24)C3)C[C@@H]1CC#N` [LC-2], the Dmax is roughly 75% on KRAS^G12C [1] (MIA PaCa-2, MIA PaCa-2 cells, KRAS^G12C +/+, 24 h); roughly 90% on KRAS^G12C [1] (NCI-H23, NCI-H23 cells, KRAS^G12C +/−, 24 h); roughly 40% on KRAS^G12C [1] (NCI-H358, NCI-H358 cells, KRAS^G12C +/−, 24 h); roughly 75% at KRAS^G12C [1] (NCI-H2030, NCI-H2030 cells, KRAS^G12C +/+, 24 h); roughly 90% at KRAS^G12C [1] (SW1573, SW1573 cells, KRAS^G12C +/+, 24 h). Besides, at KRAS^G12C [1] (setting [3]), the “duration of KRAS degradation” value is “sustained up to 72 h”. Further, at KRAS^G12C [1] (setting [3]), the “time to maximal KRAS degradation” value is listed as no more than 24 h. This molecule also displayed a KRAS degradation at KRAS^G12C [1] (NCI-H23 cells (heterozygous)) greater than 50%. Moreover, the “KRAS degradation with neddylation inhibition” value on KRAS^G12C [1] (NCI-H23 cells, 2.5 μM LC-2, 24 h) is on record as “rescues; also recorded: rescued KRAS degradation”. The “KRAS^G12C level rebound” value at KRAS^G12C [1] (NCI-H23 cells, 2.5 μM, 72 h time course) is “began to rebound at 72 h”. Further, the “KRAS^G12C levels with neddylation inhibitor MLN4924” value at KRAS^G12C [1] (NCI-H2030 cells, 1 μM MLN4924, 2.5 μM LC-2, 4 h) was “rescued KRAS^G12C levels”. In addition, the “KRAS^G12C levels with proteasome inhibitor epoxomicin” value at KRAS^G12C [1] (NCI-H2030 cells, 1 μM epoxomicin, 2.5 μM LC-2, 4 h) is “rescued KRAS^G12C levels”. Besides, the “KRAS^G12C degradation” value at KRAS^G12C [1] (NCI-H2030 cells, 2.5 μM, 4 h) is reported as roughly 65%. At KRAS^G12C [1] (setting [4]), the “persistence of maximal degradation” value is listed as “persisted up to 24 h; also recorded: maintained up to 24 h”. The “time to maximum degradation” value on KRAS^G12C [1] (setting [4]) is on record as no more than 8 h. For the same molecule, the “lowest concentration inducing maximal degradation of endogenous KRAS^G12C” value at KRAS^G12C [1] (NCI-H2030 cells, 24 h) turned out to be 2.5 µM. In addition, the “KRAS levels, dose response” value on KRAS^G12C [1] (NCI-H2030 cells, 24 h, increasing concentrations) is listed as “degrades KRAS^G12C in a dose-dependent manner”. For the same molecule, the “time to maximal degradation” value at KRAS^G12C [1] (SW1573 cells, 2.5 μM, 24 h time course) is on record as 12 h. Moreover, the “time at which KRAS^G12C binding/engagement is seen” value on KRAS^G12C [2] (NCI-H2030 cells) is no more than 1 h. Also, the “time at which KRAS engagement is seen” value at KRAS^G12C [2] (SW1573 cells) is on record as no more than 1 h. The “engagement or degradation of KRAS^G13D” value at KRAS^G13D is “No engagement or degradation”. Further, in the experiment on pErk (2.5 μM), the pErk entry is on record as “suppressed”. In addition, the “pErk signaling, dose response” value in the experiment with pErk (NCI-H23 cells, 24 h) is reported as “dose-dependent decrease”; in the experiment on pErk (NCI-H2030 cells, 24 h), “dose-dependent decrease”. For the same molecule, the “pErk levels versus DMSO-treated cells” value with pErk (SW1573 cells, 2.5 μM, 24 h) is on record as “significantly lower”. For the same molecule, in the experiment with pErk (SW1573 cells, 2.5 μM, all time points), the “total Erk versus DMSO” value is reported as “increased”. In addition, the “phosphorylated Erk” value in the experiment on pErk (SW1573 cells, 2.5 μM, between 1 and 4 h) was “inhibited”. Also, in the experiment with pErk (SW1573 cells, 2.5 μM, between 8 and 24 h), the pErk levels entry is recorded as “rebounded”.
As for `C=C(F)C(=O)N1CCN(c2nc(OC[C@@H]3CCCN3C)nc3c2CCN(c2cccc4cccc(Cl)c24)C3)C[C@@H]1CC#N` [MRTX849], in the experiment on pErk (0.10 μM), the pErk entry was “suppressed”. The “cell viability (antiproliferative potency)” value with NCI-H2030 cells and in the experiment on NCI-H23 cells was “more antiproliferative” in each case.
